Test results from ChEMBL document CHEMBL3585256, “Triphenylphosphonium Cations of the Diterpenoid Isosteviol: Synthesis and Antimitotic Activity in a Sea Urchin Embryo Model” (J Nat Prod, 2015).
Activity calls are given as the source filed them.

What was measured:
Paracentrotus lividus [1] = assay: Antimitotic activity against sea urichin L embryo model assessed as cleavage alteration after 2.5 to 5.5 hrs of fertilization by sea urichin embryo assay; type: functional
Paracentrotus lividus [2] = assay: Antimitotic activity against sea urichin L embryo model assessed as full mitotic arrest by sea urichin embryo assay; type: functional
Paracentrotus lividus [3] = assay: Antimitotic activity against sea urichin L embryo model assessed as embryo spinning by sea urichin embryo assay; type: functional
Paracentrotus lividus [4] = assay: Antimitotic activity against sea urichin L embryo model assessed as death of embryo at hatched blastula stage by sea urichin embryo assay; type: functional
Paracentrotus lividus [5] = assay: Induction of mitotic spindle defects in sea urichin L embryo model assessed as aberrant mitotic spindles by conventional light microscopy; type: functional, organism-based
Outline: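 Eggs exposed 8−15 min postfertilization, incubated at 21 °C. Mitotic apparatus examined by light microscopy at 1 h (first cleavage anaphase) and 2.5 h postfertilization, scored for aberrant, multipolar or absent spindles.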

Paracentrotus lividus [6] = assay: Antimitotic activity against sea urichin L embryo model assessed as inhibition of skeletal spiculae growth by sea urichin embryo assay; type: functional
Outline: (§1)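 Hatched free-swimming blastulae (8−9 h postfertilization) exposed to compound and followed to four-arm pluteus (34−36 h). Scored for spicule growth inhibition or arrest at late gastrula. Gametes obtained by intracoelomic 0.5 M KCl; embryos grown in filtered seawater at room temperature with paddle stirring, monolayer up to 2000 embryos/mL. Stocks in DMSO diluted with EtOH, or in water.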

Paracentrotus lividus [7] = assay: Induction of mitotic spindle defects in sea urichin L embryo model assessed as formation of aberrant mitotic spindles at 2 uM by conventional light microscopy
Paracentrotus lividus [8] = assay: Toxicity in sea urichin L embryo assessed as development up to 4 uM; type: organism-based; conditions: in vivo
Outline: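 Fertilized eggs exposed 8−15 min postfertilization to 2-fold decreasing concentrations, with cleavage alteration or arrest scored at 2.5−5.5 h. Effective threshold concentration defined as the lowest giving 100% cleavage alteration and embryo death before hatching, with no effect at 2-fold lower. Final DMSO ≤0.05% and EtOH ≤1%. Run in duplicate.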

HL-60 = assay: Cytotoxicity against human HL60 cells by MTT assay; type: functional, cell-based
MOLT-4 = assay: Cytotoxicity against human MOLT4 cells by MTT assay; type: functional; conditions: read-out: LD50 (the source's name)
BALL-1 = assay: Cytotoxicity against human BALL-1 cells by MTT assay; type: functional; conditions: read-out: LD50 (the source's name)
[9] = Cytotoxicity against human NUGC3 cells by MTT assay; type: functional; conditions: NUGC-3, read-out: LD50 (the source's name)
Paracentrotus lividus [10] = assay: Antimitotic activity against sea urichin L embryo model assessed as late gastrula stage by sea urichin embryo assay; type: functional; outline: as §1
Paracentrotus lividus [11] = assay: Induction of mitotic spindle defects in sea urichin L embryo model assessed as complete blocked of spindle assembly at 50 nM by conventional light microscopy

Row | Compound | EC (Paracentrotus lividus [1]) | EC (Paracentrotus lividus [2]) | EC (Paracentrotus lividus [3]) | EC (Paracentrotus lividus [4]) | Activity (Paracentrotus lividus [5]) | EC (Paracentrotus lividus [6]) | Activity (Paracentrotus lividus [7]) | Activity (Paracentrotus lividus [8]) | IC50 (HL-60) | CC50 (MOLT-4) | CC50 (BALL-1) | CC50 [9] | EC (Paracentrotus lividus [10]) | Activity (Paracentrotus lividus [11])
1 | C[C@@]12CC[C@@H]3[C@@](CC[C@H]4[C@@]3(C)CCC[C@@]4(C)C(=O)OCCCCCCCC[P+](c3ccccc3)(c3ccccc3)c3ccccc3)(CC1=O)C2.[Br-] | 2 µM | >4 µM | >4 µM | 0.5 µM | Active | – | – | – | – | – | – | – | – | –
2 | COc1cc([C@@H]2c3cc4c(cc3[C@@H](O[C@@H]3O[C@@H]5CO[C@@H](C)O[C@H]5[C@H](O)[C@H]3O)[C@H]3COC(=O)[C@H]23)OCO4)cc(OC)c1O [ETOPOSIDE] | 0.5 µM | >68 µM | >68 µM | 40 µM | – | 4 µM | – | – | – | – | – | – | – | –
3 | C[C@@]12CC[C@@H]3[C@@](CC[C@H]4[C@@]3(C)CCC[C@@]4(C)C(=O)OCCC[P+](c3ccccc3)(c3ccccc3)c3ccccc3)(CC1=O)C2.[Br-] | 2 µM | >4 µM | >4 µM | 4 µM | Active | – | – | – | – | – | – | – | – | –
4 | C[C@@]12CC[C@@H]3[C@@](CC[C@H]4[C@@]3(C)CCC[C@@]4(C)C(=O)OCCCCCC[P+](c3ccccc3)(c3ccccc3)c3ccccc3)(CC1=O)C2.[Br-] | 2 µM | >4 µM | >4 µM | 1 µM | Active | – | Active | – | – | – | – | – | – | –
5 | CC(=O)O[C@H]1C(=O)[C@@]2(C)[C@H]([C@H](OC(=O)c3ccccc3)[C@]3(O)C[C@H](OC(=O)[C@H](O)[C@@H](NC(=O)c4ccccc4)c4ccccc4)C(C)=C1C3(C)C)[C@]1(OC(C)=O)CO[C@@H]1C[C@@H]2O [PACLITAXEL] | 0.5 µM | >10 µM | >10 µM | 2 µM | – | – | – | – | – | – | – | – | – | –
6 | CC[N+](CC)(CC)CCOCCOCCOC(=O)[C@]1(C)CCC[C@@]2(C)[C@@H]3CC[C@@]4(C)C[C@]3(CC[C@@H]21)CC4=O.[Br-] | >100 µM | >100 µM | >100 µM | – | – | 40 µM | – | – | – | – | – | – | – | –
7 | C[C@@]12CC[C@@H]3[C@@](CC[C@H]4[C@@]3(C)CCC[C@@]4(C)C(=O)O)(CC1=O)C2 [ISOSTEVIOL] | >4 µM | >4 µM | >4 µM | – | – | – | – | Non-toxic | 75 µM | 84 µM | 87 µM | 167 µM | – | –
8 | C[C@@]12CC[C@@H]3[C@@](CC[C@H]4[C@@]3(C)CCC[C@@]4(C)C(=O)OCCOCCOCCOCC[P+](c3ccccc3)(c3ccccc3)c3ccccc3)(CC1=O)C2.[Br-] | 1 µM | 2 µM | >10 µM | – | Active | – | – | – | – | – | – | – | – | –
9 | COC(=O)Nc1nc2cc(C(=O)c3cccs3)ccc2[nH]1 [NOCODAZOLE] | 0.005 µM | 0.1 µM | 0.1 µM | >0.5 µM | – | – | – | – | – | – | – | – | 0.02 µM | Active
10 | C[C@@]12CC[C@@H]3[C@@](CC[C@H]4[C@@]3(C)CCC[C@@]4(C)C(=O)OCCOCCOCCOCCOCC[P+](c3ccccc3)(c3ccccc3)c3ccccc3)(CC1=O)C2.[Br-] | 1 µM | 4 µM | >10 µM | – | Active | – | – | – | – | – | – | – | – | –
11 | C[C@@]12CC[C@@H]3[C@@](CC[C@H]4[C@@]3(C)CCC[C@@]4(C)C(=O)OCCOCCOCC[P+](c3ccccc3)(c3ccccc3)c3ccccc3)(CC1=O)C2.[Br-] | 1 µM | 2 µM | >10 µM | – | Active | – | – | – | – | – | – | – | – | –
12 | CC[N+](CC)(CC)CCOCCOCCOCCOC(=O)[C@]1(C)CCC[C@@]2(C)[C@@H]3CC[C@@]4(C)C[C@]3(CC[C@@H]21)CC4=O.[Br-] | >100 µM | >100 µM | >100 µM | – | – | 100 µM | – | – | – | – | – | – | – | –
